# Test results from ChEMBL document CHEMBL1759946, “Proflavine derivatives as fluorescent imaging agents of amyloid deposits” (Bioorg Med Chem Lett, 2011).
# The source made the active and inactive calls. The calls are words filed in the database; no cut-off is given here.
# Organism: Mus musculus
# Assay: Binding affinity to beta amyloid plaque in triple transgenic alzheimer disease mouse model hippocampus at 100 uM after 90 mins by fluorescence microscopy
# Type: tissue-based
# Summary of the method: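 Plaque labeling was read from the compound's native fluorescence with fluorescein optics. Plaques were confirmed by thioflavin S staining of adjacent sections. Controls were age-matched wild-type sections, untreated sections and DAPI counterstain.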
row,Activity,Compound
1,Active,COc1ccc2c(c1)CN1c3ccc(OC)cc3CN2C1CCCCCCCn1cc(CNCCC(=O)Nc2ccc3cc4ccc(NC(C)=O)cc4nc3c2)nn1

# Tested on: not listed separately
# Assay: Induction of amyloid beta 40 fibril disassembly at 1:2 compound:amyloid-beta ratio
# Summary of the method: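 Fresh preformed Aβ40 fibrils were incubated at 37 °C with compound at a compound/Aβ ratio of 1/2. Disassembly was followed by the change in thioflavin T fluorescence.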
row,Activity,Compound
1,60%,O=C(O)CCCCC1CCSS1 (centres undefined)
2,90%,COc1cc(/C=C/C(=O)CC(=O)/C=C/c2ccc(O)c(OC)c2)ccc1O

# Tested on: not listed separately
# Assay: Inhibition of amyloid beta (1 to 40) fibril formation at 10 uM after 8 days by thioflavin T fluorescent dye assay
# Summary of the method: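 Compound at 10 µM was co-incubated for eight days with Aβ40 (50 µM) in the presence of thioflavin T. Dye fluorescence was read at 485 nm and expressed as percent of the control assay with Aβ40 alone.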
row,Compound,inhibition
1,CC(=O)Nc1ccc2cc3ccc(NC(=O)Cn4cc(CNC(=O)CCCCC5CCSS5)nn4)cc3nc2c1 (centres undefined),50%
2,C#CCOC(=O)Nc1ccc2cc3ccc(NC(C)=O)cc3nc2c1,Active
3,COc1ccc2c(c1)CN1c3ccc(OC)cc3CN2C1CCCCCCCn1cc(COC(=O)Nc2ccc3cc4ccc(NC(C)=O)cc4nc3c2)nn1,50%
4,COc1cc(/C=C/C(=O)CC(=O)/C=C/c2ccc(O)c(OC)c2)ccc1O,80%
5,CC(=O)Nc1ccc2cc3ccc(NC(=O)CN=[N+]=[N-])cc3nc2c1,50%

# Next, values leading:
row,inhibition,Compound
1,50%,C#CCNCCC(=O)Nc1ccc2cc3ccc(NC(C)=O)cc3nc2c1
2,50%,CC(=O)Nc1ccc2cc3ccc(NC(=O)CCN)cc3nc2c1
3,50%,COc1ccc2c(c1)CN1c3ccc(OC)cc3CN2C1CCCCCCCn1cc(CNCCC(=O)Nc2ccc3cc4ccc(NC(C)=O)cc4nc3c2)nn1
4,50%,CC(=O)Nc1ccc2cc3ccc(NC(=O)CCNC(=O)CCCCC4CCSS4)cc3nc2c1 (centres undefined)

# Tested on: not listed separately
# Assay: Inhibition of amyloid beta (1 to 40) fibril formation at 10 uM after 8 days by thioflavin T fluorescent dye assay
row,inhibition,Compound
1,inactive,C#CCNC(=O)CCCCC1CCSS1 (racemic)
2,inactive,COc1ccc2c(c1)CN1c3ccc(OC)cc3CN2C1CCCCCCCN=[N+]=[N-]
